Results collected from several papers.
Lines come from different studies, so protocols differ.
Target: Serine/threonine-protein kinase 32A (STK32A, Homo sapiens, UniProt Q8WU08)

The remaining binding of O=C(Nc1c[nH]nc1C(=O)NC1CCNCC1)c1cc(F)cc(F)c1 is reported as 95% (binding, competition with immobilised ligand; 1 µM).
The remaining binding of NS(=O)(=O)c1cc(NC(=O)Cc2ccccc2)ccc1Oc1cccc(Cl)c1 is reported as 100% (cell-free assay, competition with immobilised ligand; 1 µM).
With COc1cnc(Nc2cccc(S(N)(=O)=O)c2)nc1N1CCN(c2ccccc2)C(=O)C1 the remaining binding was 98% (binding, competition with immobilised ligand; 1 µM).
The remaining binding of O=C(c1ccc(Nc2nccc(-c3cc4ccccc4s3)n2)cc1)N1CCC(N2CCCC2)CC1 is reported as 100% (binding, competition with immobilised ligand; 1 µM).
For Cc1cnn2ncc(-c3ccnc(N(C)C)n3)c2c1, the remaining binding was 71% (binding; 1 µM).
With CC(=O)Nc1c(C(C)=O)c(=O)n(C)c2nc(-c3ccc(Cl)cc3Cl)c(-c3ccc(Cl)cc3)cc12 the remaining binding was 82% (cell-free assay, competition with immobilised ligand; 1 µM).
COc1ncc2cc3ccccc3nc2c1C#N gave a remaining binding of 100% (binding, competition with immobilised ligand; 5 µM).
The remaining binding of CN(c1ccnc(CNc2nc(Nc3ccc4c(c3)CC(=O)N4)ncc2C(F)(F)F)n1)S(C)(=O)=O is reported as 72% (cell-free assay, competition with immobilised ligand; 1 µM).
c1cncc(-c2cccc(Nc3nccc(NC4CCCCC4)n3)c2)c1 has a remaining binding of 69% (binding, competition with immobilised ligand; 10 µM).
With COc1ccnn2ncc(-c3ccnc(N(C)C)n3)c12 the remaining binding was 74% (binding; 1 µM).
CCCOc1ccc([C@@H]2[C@@H](C(=O)O)[C@H](c3ccc4c(c3)OCO4)CN2CC(=O)Nc2c(CC)cccc2CC)cc1 gave a remaining binding of 85% (cell-free assay, competition with immobilised ligand; 1 µM).
COc1cnc(Nc2cccc(S(N)(=O)=O)c2)nc1N1CCN(c2ccccc2)CC1 gave a remaining binding of 94% (binding, competition with immobilised ligand; 1 µM).
For F[C@@H]1CCN(c2nccc(-c3cnn4ncccc34)n2)C1, the remaining binding was 100% (binding; 1 µM).
The remaining binding of O=C(c1ccc(Nc2ncc(Cl)c(-c3cc4ccccc4s3)n2)cc1)N1CCC(N2CCCC2)CC1 is reported as 68% (binding, competition with immobilised ligand; 1 µM).
CN(C)c1ncc(F)c(-c2cnn3ncccc23)n1 has a remaining binding of 100% (binding; 1 µM).
For COc1ccc2c(c1)O[C@H](c1ccc(OC)c(OC)c1)C[C@@H]2NC(=O)C1(c2ccc3c(c2)OC(F)(F)O3)CC1, the remaining binding was 100% (cell-free assay, competition with immobilised ligand; 1 µM).
C[C@H]1CCN(c2nccc(-c3cnn4ncccc34)n2)C1 has a remaining binding of 64% (binding; 1 µM).
The remaining binding of N#Cc1ccc(Nc2ccc3[nH]c(=O)[nH]c3c2)c(Cl)c1 is reported as 81% (binding, competition with immobilised ligand; 1 µM).
N[C@H]1CCN(c2nccc(-c3cnn4ncccc34)n2)C1 has a remaining binding of 87% (binding; 1 µM).
The remaining binding of O=C(NCCCN1CCOCC1)c1ccc(Nc2nccc(-c3cc4ccccc4s3)n2)cc1 is reported as 100% (binding, competition with immobilised ligand; 1 µM).
CN(C)c1nccc(-c2cnn3ncccc23)n1 gave a remaining binding of 81% (binding; 1 µM).
With Nc1ncc2c(n1)-c1c([nH]c3ccc(C#CC4CC4)cc13)CCCC2 the remaining binding was 80% (binding, competition with immobilised ligand; 1 µM).
